mABHD4 FP = inhibits mouse alpha/beta hydrolase domain 4 | Q8VD66 | purified mABHD4, FP-Rh probe fluorescence polarization | inhibition, % at 8.92 µM | hit rate 0.54% among 370,000 | AID 720543;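 active = inhibition exceeding the mean over every tested compound plus 3 SD, cut at about 30% in these data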;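 also: 0% = plate median of compound wells and 100% = S159A mutant with DMSO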
Target sequence (Q8VD66 whole entry, looked up, the tested form may be a part): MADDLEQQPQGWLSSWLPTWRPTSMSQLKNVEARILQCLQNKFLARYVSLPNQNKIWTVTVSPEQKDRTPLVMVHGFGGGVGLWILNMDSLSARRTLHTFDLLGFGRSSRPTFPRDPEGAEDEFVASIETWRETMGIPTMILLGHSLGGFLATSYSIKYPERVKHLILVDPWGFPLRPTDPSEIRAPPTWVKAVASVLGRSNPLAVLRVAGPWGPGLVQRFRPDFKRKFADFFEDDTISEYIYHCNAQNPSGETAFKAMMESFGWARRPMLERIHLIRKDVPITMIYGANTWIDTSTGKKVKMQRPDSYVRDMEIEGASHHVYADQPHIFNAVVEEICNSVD
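Assay system: mouse ABHD4 enzyme, wild type / Also added: fluorescent activity-based probe FP-Rh / Doses: single nominal dose of 8.92 µM, 0.89% DMSO final / Timing: 45 min compound pre-incubation plus 60 min probe step, 25 °C / Signal: FP readout, ex 525 nm / em 598 nm / Control set: S159A mutant/DMSO as 100%, compound-well median as 0%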
PRMT1 inh = inhibitors of human PRMT1; hit rate 1.3% among 370,000; Q99873; inhibition, % at 2.79 µM; recombinant PRMT1, activity-based probe fluorescence polarization;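 active = inhibition above about 21% made by adding two undisclosed values, limit read from the data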
HTRA1 inh = inhibitors of human serine peptidase HTRA1; recombinant HTRA1, FP-rhodamine activity-based probe, fluorescence polarization; hit rate 0.5% among 340,000; inhibition, % at 5.96 µM; Q92743; AID 504803; in the data active = inhibition above about 36%;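 also: 0% = enzyme with DMSO and 100% = wells lacking enzyme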
SIAE primary = inhibitors of human sialic acid acetylesterase SIAE. AID 1053197. SIAE FP-Rh probe binding, fluorescence polarization. hit rate 0.69% among 370,000. inhibition, % at 9.66 µM;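 active = inhibition above a cutoff: mean of compounds within the control limits plus 3 SD of those, cut at about 17% in these data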;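 also: 0% = plate median of compound wells and 100% = probe without SIAE protein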
TCR CD3 inh = inhibitors of human TCR-CD3 interaction; TAMRA-labeled TCR probe fluorescence, biochemical; inhibition, % at 9.4 µM; hit rate 0.37% among 360,000; in the data active = inhibition above about 19%;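 also: recombinant mutant TCR 2C K166C tagged with TAMRA read by polarization; 0% = receptor in buffer alone and 100% = receptor with positive control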
PRMT1 inh conf = confirmation of human PRMT1 inhibitors | hit rate 42% among 3,300 | recombinant His-PRMT1, activity-based probe fluorescence polarization | inhibition, % at 2.79 µM | shares compounds with PRMT1 inh;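 active = mean inhibition across replicates above the hit cutoff derived for the earlier primary screen, cut at about 22% in these data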
The depositor's hits bear a star. Most compounds without a hit are left out; they make up all but 2.7% or so of the library.

How did CCN(CC)S(=O)(=O)c1cccc(C(=O)N/N=C2\CCCC(=O)C2)c1 do in these assays?
mABHD4 FP: 1; PRMT1 inh: 46*; HTRA1 inh: 4; SIAE primary: 5; TCR CD3 inh: -4; PRMT1 inh conf: -2

Results for CCCSc1cc(NCCOC(C)=O)c([N+](=O)[O-])c2nonc12 ?
mABHD4 FP: -8; PRMT1 inh: 3; HTRA1 inh: 4; SIAE primary: -9; TCR CD3 inh: -7

What do the screens show for `NCCSSCCN`?
mABHD4 FP: -20; PRMT1 inh: 80*; HTRA1 inh: -4; SIAE primary: 5; TCR CD3 inh: -1; PRMT1 inh conf: 31*

How did O=C(Nc1ccc(Br)cc1F)c1cccnc1 do in these assays?
mABHD4 FP: 2; PRMT1 inh: 0; HTRA1 inh: -3; SIAE primary: -4; TCR CD3 inh: -2

Results for N#Cc1ccc(Cn2nnc(-c3ccc(N4CCOCC4)cc3)n2)cc1 ?
mABHD4 FP: 4; PRMT1 inh: -1; SIAE primary: 6

How did O=C1CC(NC23CC4CC(CC(C4)C2)C3)C(=O)N1c1ccc2c(c1)OCO2 (stereo not given) do in these assays?
mABHD4 FP: 2; PRMT1 inh: 65*; HTRA1 inh: 6; SIAE primary: 1; TCR CD3 inh: -5; PRMT1 inh conf: 13

What do the screens show for `Cc1[nH]c(SCC(=O)Nc2cc(S(C)(=O)=O)ccc2Cl)nc1Cc1ccccc1`?
mABHD4 FP: -13; PRMT1 inh: 26*; HTRA1 inh: -8; SIAE primary: -1; TCR CD3 inh: -6; PRMT1 inh conf: 9

How did CC1(c2nnnn2-c2ccc3c(c2)OCCO3)CCC(=O)N1CCCn1ccnc1 (stereo not given) do in these assays?
mABHD4 FP: 6; PRMT1 inh: -4; SIAE primary: 4; TCR CD3 inh: -2

How did COCCN=C1Sc2nc3c(C)cccc3cc2CN1Cc1ccco1 do in these assays?
mABHD4 FP: -1; PRMT1 inh: 29*; HTRA1 inh: -48; SIAE primary: -7; TCR CD3 inh: -7; PRMT1 inh conf: 15

Results for CCNC(=O)C1(C)CCCN(C(=O)c2sc(-c3ccccc3)nc2C)C1 (stereo not given) ?
mABHD4 FP: -4; PRMT1 inh: 4; SIAE primary: 1; TCR CD3 inh: -5

What do the screens show for `CC(C)c1csc(CN2CCC(C(=O)Nc3cccc(-c4ccco4)c3)CC2)n1`?
mABHD4 FP: -21; PRMT1 inh: 27*; HTRA1 inh: -35; SIAE primary: -21; TCR CD3 inh: -7; PRMT1 inh conf: -1

What do the screens show for `CCCCCCn1c(-c2cccs2)n[nH]c1=S`?
mABHD4 FP: -6; PRMT1 inh: 41*; HTRA1 inh: -6; SIAE primary: 2; TCR CD3 inh: -5; PRMT1 inh conf: 5

How did CC(C)(C)c1ccc(OCCC(=O)OCC(=O)Nc2ccc(N3CCOCC3)cc2)cc1 do in these assays?
mABHD4 FP: -1; PRMT1 inh: -2; HTRA1 inh: -2; SIAE primary: 1; TCR CD3 inh: 3

Results for CC(C)n1c(=O)[nH][nH]c1=S ?
mABHD4 FP: 6; PRMT1 inh: 70*; SIAE primary: 9; TCR CD3 inh: -8; PRMT1 inh conf: 91*

What do the screens show for `COc1ccc(S(=O)(=O)N(C(=O)C(C)C)c2ccc3oc(=O)sc3c2)cc1`?
mABHD4 FP: -27; PRMT1 inh: 68*; HTRA1 inh: 21; SIAE primary: -41; TCR CD3 inh: -9; PRMT1 inh conf: 39*

How did CC(C)NC(=O)c1sc2nc(-c3cccs3)cc(-c3cccs3)c2c1N do in these assays?
mABHD4 FP: 12; PRMT1 inh: 30*; SIAE primary: -5; TCR CD3 inh: 8; PRMT1 inh conf: 3

What do the screens show for `COc1ccc2cc(C(c3nnnn3C(C)(C)C)N3CCSCC3)c(=O)[nH]c2c1` (stereo not given)?
mABHD4 FP: 0; PRMT1 inh: 34*; HTRA1 inh: -2; SIAE primary: 6; TCR CD3 inh: 4; PRMT1 inh conf: -6

How did CCC(=O)OCCNc1cc(Sc2nc3ccccc3[nH]2)c2nonc2c1[N+](=O)[O-] do in these assays?
mABHD4 FP: 14; PRMT1 inh: 84*; HTRA1 inh: 3; SIAE primary: -7; TCR CD3 inh: 4; PRMT1 inh conf: 76*

How did O=C(Nc1ccc(Nc2ccccc2)cc1)c1c(F)c(F)c(F)c(F)c1F do in these assays?
mABHD4 FP: -6; PRMT1 inh: 2; HTRA1 inh: 22; SIAE primary: 15; TCR CD3 inh: -7

Results for Oc1ccccc1C(=S)N1CCCCC1 ?
mABHD4 FP: -1; PRMT1 inh: 36*; HTRA1 inh: 4; SIAE primary: 6; TCR CD3 inh: 5; PRMT1 inh conf: 20

What do the screens show for `O=[N+]([O-])c1cc(Cl)cc(/C=N/Nc2nc3ccccc3s2)c1O`?
mABHD4 FP: 8; PRMT1 inh: 2; HTRA1 inh: 26; SIAE primary: 4; TCR CD3 inh: -1

Results for O=C(O)CN1C(=O)/C(=C\c2ccccc2OCc2ccccc2)SC1=S ?
mABHD4 FP: -20; PRMT1 inh: 11; HTRA1 inh: -26; SIAE primary: -6; TCR CD3 inh: -1

Results for O=S(NC1CCCCC1)C12CC3CC(CC(C3)C1)C2 (stereo not given) ?
mABHD4 FP: 5; PRMT1 inh: 100*; HTRA1 inh: -2; SIAE primary: -1; TCR CD3 inh: 3; PRMT1 inh conf: -2

Results for O=C(O)CN1C(=O)/C(=C\c2ccccc2OCc2ccc(F)cc2)SC1=S ?
mABHD4 FP: -38; PRMT1 inh: 25*; HTRA1 inh: -47; SIAE primary: -13; TCR CD3 inh: 3; PRMT1 inh conf: -1

What do the screens show for `COCCCNC(=O)C[C@H]1C[C@H](C(=O)N(C(C)C)C(C)C)[C@@]2(C)c3[nH]c4cc(-c5ccco5)ccc4c3CCN2C1=O`?
mABHD4 FP: -10; PRMT1 inh: 10; HTRA1 inh: 7; SIAE primary: -11; TCR CD3 inh: -2

How did Cc1ccc(C2C(C(=O)c3cccs3)=C(O)C(=O)N2c2nnc(C)s2)cc1 (stereo not given) do in these assays?
mABHD4 FP: -12; PRMT1 inh: 69*; HTRA1 inh: -5; SIAE primary: -3; TCR CD3 inh: -3; PRMT1 inh conf: 36*

Results for COc1ccc(C)cc1Cn1nnc2ccccc21 ?
mABHD4 FP: -3; PRMT1 inh: -3; HTRA1 inh: -2; SIAE primary: 1; TCR CD3 inh: -8

What do the screens show for `O=C1NCCN1CCN1CCC(c2cn(-c3ccc(F)cc3)c3ccc(Cl)cc23)CC1`?
mABHD4 FP: 8; PRMT1 inh: -6; SIAE primary: -1

Results for CCSS(=O)(=O)c1cccc2cccnc12 ?
mABHD4 FP: 5; PRMT1 inh: 93*; SIAE primary: 5; TCR CD3 inh: 4; PRMT1 inh conf: 98*

Bioassay records from PubChem.
